# Screens (PubChem BioAssay)
# Only some compounds are listed: those with a hit (about 1.8% of all), similar ones and a draw of the others.
# NR1D1 modulator = modulates human Rev-erb alpha binding to DNA; Rev-erbα–FITC-DNA binding, fluorescence polarization, 90 min; activity, % at 10 µM; P20393; actives 0.79% (n = 370,000);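 active = activity above about 14%, limit read from the data; passing the limit was not always enough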;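 also: 0% = DMSO wells with 35 nM protein and 100% = DMSO wells with 750 nM protein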
# GalR3 antagonist = human GalR3 antagonism | O60755 | HEK293 GalR3-CNG cAMP membrane potential fluorescence; galR3 body fused to GalR1 C-terminus | inhibition, % at 3 µM | actives 0.44% (n = 360,000) | AID 651719;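 active = inhibition above the screen-wide average plus 3 SD, cut at about 13% in these data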;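 also: forskolin and galanin both at EC90 stimulate the cells; cAMP rise reported by CNG channel membrane potential dye signal; 0% = forskolin plus galanin with DMSO and 100% = forskolin alone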
# Target sequence (O60755 1-299 limits assumed): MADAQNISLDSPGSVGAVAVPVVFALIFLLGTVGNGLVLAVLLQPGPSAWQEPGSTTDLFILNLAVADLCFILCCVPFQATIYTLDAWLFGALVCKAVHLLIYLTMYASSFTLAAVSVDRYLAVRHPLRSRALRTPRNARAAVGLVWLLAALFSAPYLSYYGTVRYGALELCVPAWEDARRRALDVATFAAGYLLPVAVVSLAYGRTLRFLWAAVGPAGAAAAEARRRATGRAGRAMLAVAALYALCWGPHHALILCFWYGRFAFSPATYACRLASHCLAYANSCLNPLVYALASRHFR
# NR2E3 ag-1 = NR2E3 (human) agonism | Q9Y5X4 | GST-NR2E3/biotin-RetCOR TR-FRET, 1536-well | inhibition of corepressor binding, % at 4.78 µM | actives 0.12% (n = 320,000);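 active = percent inhibition above the cutoff of mean plus 3 SD of all tested compounds, set per screening campaign, cut at about 20% in these data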;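 also: 0% = DMSO wells and 100% = biotin wells as full block of FRET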
# Target sequence (Q9Y5X4 whole entry, looked up): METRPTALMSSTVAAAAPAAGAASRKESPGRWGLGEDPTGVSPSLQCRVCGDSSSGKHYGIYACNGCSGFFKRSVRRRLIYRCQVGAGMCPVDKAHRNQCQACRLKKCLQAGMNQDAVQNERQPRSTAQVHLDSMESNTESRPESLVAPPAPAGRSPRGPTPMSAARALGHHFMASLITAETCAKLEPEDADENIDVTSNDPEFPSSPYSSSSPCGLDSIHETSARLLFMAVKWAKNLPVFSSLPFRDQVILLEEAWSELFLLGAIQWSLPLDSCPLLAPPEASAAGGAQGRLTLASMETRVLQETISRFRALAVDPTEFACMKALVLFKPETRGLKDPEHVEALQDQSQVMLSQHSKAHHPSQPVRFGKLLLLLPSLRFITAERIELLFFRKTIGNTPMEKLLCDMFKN
#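 System: GST-tagged NR2E3 plus biotinylated RetCOR corepressor; Amount: 1.35 nM GST-tagged NR2E3 final; Dosing: single nominal compound dose of 4.8 µM; Schedule: 5 h incubation at 4 °C; Technique: TR-FRET with europium anti-GST and streptavidin-D2, 340 nm excitation; Controls: biotin wells as high control, 0.6% DMSO wells as low control.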
# PG9 binder = PG9 antibody binding by small molecule; inhibition, % at 6.7 µM; AID 624416; actives 0.43% (n = 360,000); TR-FRET gp120-PG9 antibody binding; in the data active = inhibition above about 8.5%
# NR2E3 ag-2 = activates human NR2E3 receptor; Q9Y5X4; CHO-S Gal4-NCOR/VP16-NR2E3 two-hybrid, luciferase; inhibition of corepressor binding, % at 3.98 µM; actives 0.35% (n = 360,000); AID 602229;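 active = inhibition above the mean of all tested compounds plus 3 SD, cut at about 70% in these data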;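 also: 0% = DMSO with NR2E3 transfected cells and 100% = cells lacking NR2E3 construct; higher means lower luciferase signal from less NR2E3 corepressor binding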
# NR1D1 mod conf = confirmation of modulators of human Rev-erb alpha DNA binding. shares compounds with NR1D1 modulator. Rev-erb alpha FITC-DNA binding, fluorescence polarization, 90 min. activation, % at 25 µM. actives 61% (n = 3,000). AID 1259319;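 active = activation at or above a set limit, or at least 3 SD above the negative control mean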;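 also: 0% = 35 nM protein with DMSO and 100% = 750 nM protein high control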
# RORg DNA counter = affects RORgamma DNA binding in a Rev-erb alpha counter-screen; purified RORgamma protein-FITC-DNA binding, fluorescence polarization; actives 8% (n = 910); shares compounds with NR1D1 modulator; AID 1259320; IC50, µM;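 active = Compounds whose fitted half-maximal concentration for disrupting protein-DNA binding is below 10 micromolar; the record names Rev-erb in its text, so the target is in doubt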
# Starred values were filed as active, the others as inactive; i = inactive; . = no result shown.
SMILES,NR1D1 modulator,GalR3 antagonist,NR2E3 ag-1,PG9 binder,NR2E3 ag-2,NR1D1 mod conf,others
N#Cc1c(-c2ccccc2)cc(C2CC2)nc1SCC(=O)c1cccs1,19.0*,-3.9,.,0.0,-11.8,29.5*,
COc1ccc(S(=O)(=O)N2CCCCC2)cc1NC(=O)c1c(F)cccc1Cl,-3.7,-1.8,.,-1.1,-4.8,.,
CCN(CC)c1ccc(-c2nn3c(-c4ccccc4Cl)nnc3s2)cc1,5.5,.,.,.,.,.,
CC1CCN(S(=O)(=O)c2ccc3ccccc3c2)CC1,2.2,-9.0,-5.9,2.8,15.5,.,
O=C(Nc1ccnc(-c2cccnc2)n1)c1ccc(Cl)cc1,45.1*,-4.2,-32.6,-1.0,-13.8,41.0*,RORg DNA counter=>40
CCOC(=O)c1cc(-c2ccccc2)sc1NC(=O)C(C)OC(=O)c1cccnc1Cl (stereo unspecified),19.9*,-6.0,2.8,-1.7,-12.0,12.7,
COC(=O)c1cc(-c2cc3ccccc3s2)c(=O)n2c1CCC2,57.5*,.,.,.,.,39.9*,RORg DNA counter=>40
COCCN(Cc1cc2cc(C)ccc2n2nnnc12)C(=S)Nc1ccc(C)cc1,104.1*,-5.4,-1.3,2.0,4.1,49.4*,RORg DNA counter=>40
O=[N+]([O-])c1cc(F)c2cccnc2c1O,0.9,-10.9,3.0,-3.0,28.8,.,
CCOC(=O)c1nn(-c2ccc(F)cc2)c(=O)cc1OCC(=O)Nc1ccc(F)c(F)c1,170.0*,0.1,-2.1,-1.2,2.8,128.7*,RORg DNA counter=i
CCOC(=O)c1sc(NC(=S)NC(=O)c2ccccc2)nc1C,20.4*,-6.0,-1.6,0.1,-112.0,0.2,
N#Cc1cc2cc3c(cc2nc1SCC(=O)N1CCOCC1)OCCO3,16.5*,-6.6,-1.2,-0.1,10.6,6.6,
CCOC(=O)[C@@]12CCCC=C1N(CCc1ccc(Cl)cc1)C(=O)[C@H]2CC(=O)N1CCC(c2ccccc2)CC1,13.7,.,.,.,.,.,
COc1cccc(C(=O)n2ccc3ccc(-c4ccc5ccn(Cc6ccc(C#N)cc6)c5c4)cc32)c1,48.4*,.,.,.,.,9.0,
COC(=O)c1cc(-c2cnc(OC)nc2OC)c(=O)n2c1CCC2,1.1,.,.,.,.,.,
Nc1ncnc2c1cnn2-c1ccccc1,-5.6,-2.4,2.5,0.3,-17.6,.,
O=C(c1ccccc1)c1nn(-c2cccc(Cl)c2)c2nc(-c3ccccc3)cc(=O)n12,24.1*,-0.9,-2.3,-0.5,-2.9,13.9,
O=c1ccc2c(-c3ccccc3)c3ccc(O)cc3oc-2c1,101.9*,-3.0,-2.2,-3.1,-13.9,99.5*,RORg DNA counter=>40
CCn1c(SCc2nc3ccccc3c(=O)[nH]2)nc2ccccc2c1=O,1.7,1.2,-2.4,-0.9,2.7,.,
Cn1cc(C(=O)NCc2cccnc2)c(=O)c2cc(S(=O)(=O)N3CCCCCC3)ccc21,.,.,-3.2,.,.,.,
CCN(CC)C(=O)CC[C@H]1CC[C@]2(CCCN(C(=O)C3CCCC3)C2)O1,0.8,.,.,.,.,.,
COC(=O)c1cc(-c2ccc3ccccc3c2)c(=O)n2c1CCC2,3.4,.,.,.,.,.,
CCN(CC)c1ccc(C=C2SC(=S)NC2=O)cc1,38.8*,-3.6,.,-6.6,-5.6,29.6*,RORg DNA counter=>40
N#Cc1c(-c2ccc(Cl)cc2)cc(-c2ccccc2)nc1SCC(=O)O,-1.4,-10.2,5.6,0.5,18.2,.,
COc1cccc(NC(=O)CSc2nc3ccccc3c3nc4ccccc4n23)c1,54.3*,1.3,0.4,0.1,-35.1,-5.8,
SMILES,NR1D1 modulator,GalR3 antagonist,NR2E3 ag-1,PG9 binder,NR2E3 ag-2,NR1D1 mod conf,others
Cc1ccc(NC(=O)[C@H]2CC(=O)O[C@@H]2c2ccccc2)c(C)c1,5.6,.,.,.,.,.,
CN1C(=O)c2cc(NS(C)(=O)=O)ccc2OC[C@H]2O[C@@H](CC(=O)NCc3ccc(-c4ccccc4)cc3)CC[C@@H]21,83.0*,.,.,.,.,20.0*,
COC(=O)c1c(NC(=S)NNS(=O)(=O)c2ccc(OC)cc2OC)sc2c1CCCCCC2,31.9*,2.1,.,0.8,26.8,11.7,
O=C(NC1CCCN(c2ccc(C(F)(F)F)cn2)C1)c1cc(Cl)ccc1F (stereo unspecified),19.9*,-4.1,1.0,-0.2,-21.1,12.8,
Cn1c(SCC(=O)Nc2cccc(Br)c2)nnc1-c1cc2ccccc2o1,41.8*,-4.8,-322.7,-8.9,-2.7,60.2*,
CCOc1ccc(-c2ccc(SCC(=O)Nc3nnc(CC)s3)nn2)cc1,-4.5,1.6,-4.2,-1.5,-66.5,.,
CSc1nc(SCC(=O)NCc2ccco2)c2c3c(sc2n1)COC(C)(C)C3,-2.2,0.6,6.2,-0.7,-15.2,.,
COc1cccc(CNc2nc3ccc(C)cc3n3cnnc23)c1,26.2*,-0.4,-0.8,1.8,-9.9,7.3,
CCOC(=O)c1ccccc1NC(=O)c1cncc(Br)c1,93.8*,-3.5,.,1.4,-9.9,76.9*,RORg DNA counter=>40
Cc1ccc(C)c(NC(=O)C2CCCN2S(=O)(=O)c2cccc3cccnc23)c1 (stereo unspecified),2.8,.,.,.,.,.,
CCCCC(=O)N(C)c1c(C)nc2ccc(C(=O)NCCOc3ccc(OC)cc3)cn12,1.7,-7.0,.,1.1,-10.5,.,
CCOC(=O)c1sc2nc(NC(=O)COc3ccccc3)sc2c1C,22.7*,.,4.7,0.4,-4.5,14.0*,
Cc1ccccc1NC(=O)Cc1nc(COC(=O)c2cc(Cl)ccc2O)cs1,18.8*,-3.2,1.8,3.2,-39.1,7.5,
O=C(Cc1ccc(Cl)cc1Cl)Nc1ccncc1,-3.6,0.3,-2.0,-0.2,63.6,.,
COc1ccc(CNC(=O)C(C#N)c2nc3ccccc3nc2N2CCN(C)CC2)cc1 (stereo unspecified),-0.7,-4.6,-2.1,-1.3,-1.9,.,
Cc1c(C)c2ccc(OCC(=O)Nc3cccnc3)c(C)c2oc1=O,1.9,-2.6,-4.8,-0.8,-27.1,.,
COCC(C)N=C1SCCN1Cc1ccccc1 (stereo unspecified),2.7,-10.7,-1.7,-0.6,-10.5,.,
O=C(CN1C(=O)c2ccccc2C1=O)c1ccccc1,-0.4,-2.2,4.3,-1.0,-17.8,.,
Cc1c(Cl)cc(C(C)C)c(O)c1CN1CCOCC1,42.4*,-2.5,.,1.0,13.5,43.0*,RORg DNA counter=>40
CCN(CC)CCNc1ccnc2cc(Cl)ccc12,-2.4,-4.2,2.5,1.0,-21.7,.,
CCSC1=C(C#N)C2(CCCCC2)C2=C(CC(C)(C)CC2=O)N1,22.3*,-11.0,3.0,-0.4,-34.0,2.3,
O=C(COc1ccc(Cl)cc1Cl)Nc1cccc(-c2ccc(N3CCOCC3)nn2)c1,22.1*,0.5,.,1.8,-36.1,14.3*,
